From ChEMBL document CHEMBL1157573, “BRAF inhibitors based on an imidazo[4,5]pyridin-2-one scaffold and a meta substituted middle ring” (J Med Chem, 2010)

Assays:
[1] = Antiproliferative activity against human WM266.4 cells after 5 days by SRB assay; conditions: WM 266-4, 120 h
[2] = Antiproliferative activity against human WM1361 cells after 5 days by SRB assay; conditions: WM1361, 120 h
[3] = molecular target: T1, Serine/threonine-protein kinase B-raf (Homo sapiens, UniProt P15056, V600E); assay: Inhibition of human BRAF V600E mutant expressed in Sf9 cells
[4] = molecular target: T1, Serine/threonine-protein kinase B-raf; assay: Inhibition of BRAF V600E mutant-mediated ERK phosphorylation in human WM266.4 cells; type: cell-based
[5] = Antiproliferative activity against human WM266.4 cells after 6 days by SRB assay; type: functional; conditions: WM 266-4, 144 h
How it was run: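 SRB cell proliferation assay on WM266.4 melanoma cells, which carry mutant BRAF. Growth inhibition is reported as GI50.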

T1 sequence (P15056 2-766 V600E limits assumed): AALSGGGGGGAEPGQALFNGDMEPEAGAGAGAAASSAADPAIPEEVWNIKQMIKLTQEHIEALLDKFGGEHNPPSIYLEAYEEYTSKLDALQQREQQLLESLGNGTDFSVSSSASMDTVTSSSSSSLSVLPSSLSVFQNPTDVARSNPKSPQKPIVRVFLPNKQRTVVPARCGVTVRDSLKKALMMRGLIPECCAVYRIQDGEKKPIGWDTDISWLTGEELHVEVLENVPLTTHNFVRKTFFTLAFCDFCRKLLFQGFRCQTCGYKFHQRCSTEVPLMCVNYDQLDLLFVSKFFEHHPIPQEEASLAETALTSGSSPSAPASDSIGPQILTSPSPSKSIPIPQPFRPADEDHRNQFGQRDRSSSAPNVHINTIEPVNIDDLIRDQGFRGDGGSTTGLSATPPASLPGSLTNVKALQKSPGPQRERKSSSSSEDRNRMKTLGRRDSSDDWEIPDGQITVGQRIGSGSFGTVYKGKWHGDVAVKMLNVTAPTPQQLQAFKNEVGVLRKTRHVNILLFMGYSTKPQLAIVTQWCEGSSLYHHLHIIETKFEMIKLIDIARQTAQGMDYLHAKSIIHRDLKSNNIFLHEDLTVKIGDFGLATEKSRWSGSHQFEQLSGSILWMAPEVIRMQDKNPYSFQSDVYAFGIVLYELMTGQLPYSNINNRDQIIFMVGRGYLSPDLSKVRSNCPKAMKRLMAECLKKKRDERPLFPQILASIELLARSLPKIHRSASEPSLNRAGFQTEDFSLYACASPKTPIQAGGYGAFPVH

| SMILES | IC50 [3] [nM] | IC50 [4] [µM] | GI50 [1] [µM] | GI50 [2] [µM] | GI50 [5] [µM] |
| --- | --- | --- | --- | --- | --- |
| CNC(=O)c1cc(Oc2ccc(NC(=O)Nc3ccc(Cl)c(C(F)(F)F)c3)cc2)ccn1 [SORAFENIB] |  |  | 4.93 | 4.34 |  |
| CC(C)(C)c1cc(C(=O)Nc2cccc(Oc3ccnc4[nH]c(=O)[nH]c34)c2)n(-c2ccccc2)n1 | 274 | 13.7 |  |  | 3.1 |
| Cc1ccc(NC(=O)c2cccc(OC(F)(F)F)c2)cc1Oc1ccnc2[nH]c(=O)[nH]c12 | > 10000 | > 100 |  |  | 38 |
| O=C(CCc1ccccc1)Nc1cccc(Oc2ccnc3[nH]c(=O)[nH]c23)c1 | 94000 | > 100 |  |  | 30.9 |
| O=C(Nc1cccc(Oc2ccnc3[nH]c(=O)[nH]c23)c1)c1cccc(N2CCCC2)c1 | 115 | > 100 |  |  | > 10 |
| O=C(Nc1cccc(Oc2ccnc3[nH]c(=O)[nH]c23)c1)c1cccc2c1OCCO2 | > 100000 | > 100 |  |  | 40 |

Further lines, with some results ahead:

| IC50 [3] [nM] | IC50 [4] [µM] | SMILES | GI50 [1] [µM] | GI50 [2] [µM] | GI50 [5] [µM] |
| --- | --- | --- | --- | --- | --- |
| 79000 | 35.8 | O=C(Nc1cccc(Oc2ccnc3[nH]c(=O)[nH]c23)c1)c1ccccc1OC(F)(F)F |  |  | 1.3 |
| 33 | 11.3 | O=C(Nc1cc(Cl)cc(Oc2ccnc3[nH]c(=O)[nH]c23)c1)c1cccc(OC(F)(F)F)c1 |  |  | 1.9 |
| 690 | 23.9 | O=C(Nc1cccc(Oc2ccnc3[nH]c(=O)[nH]c23)c1)c1cc(Cl)cc(C(F)(F)F)c1 |  |  | 3.3 |
| 15 | 10.7 | O=C(Nc1cccc(Oc2ccnc3[nH]c(=O)[nH]c23)c1)Nc1ccc(Cl)c(C(F)(F)F)c1 |  |  | 4.2 |
| 90 | 8.2 | O=C(Nc1ccc(Cl)c(C(F)(F)F)c1)c1cccc(Oc2ccnc3[nH]c(=O)[nH]c23)c1 |  |  | 7.3 |
| 93000 | > 100 | O=C(Nc1cccc(Oc2ccnc3[nH]c(=O)[nH]c23)c1)c1ccnc(Cl)c1 |  |  | 25 |
| 68000 | > 100 | O=C(Nc1cccc(Oc2ccnc3[nH]c(=O)[nH]c23)c1)c1ccc(Cl)cc1 |  |  | 9.1 |
